# Assay results: ChEMBL document CHEMBL4732100, “Water-soluble inhibitors of ABCG2 (BCRP) - A fragment-based and computational approach” (Eur J Med Chem, 2021)
# Test system: not listed separately
# Assay: Stability of compound in human plasma at 200 uM measured up to 24 hrs by HPLC-MS analysis
# Format: ADME, cell-free
# Conditions: not given; call rule not given here
# Summary of the method: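 Compound from 10 mM DMSO stock incubated in human CPD plasma at 37 °C for up to 24 h. Samples filtered (0.2 µm). Analyzed by RP-HPLC on a C8 column with acetonitrile/0.05% aq TFA gradient 20:80→95:5 over 12 min and UV detection at 220 nm. HPLC-MS run at 0 h and 24 h.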
row,Structure (SMILES),Stabilty
1,Cc1ccc(-c2cn(CCN3CCCC3)nn2)c(NC(=O)c2cc(=O)c3ccccc3o2)c1,Stable

# Biological target: T1, ABCG2 (Homo sapiens, UniProt Q9UNQ0)
# T1 sequence (Q9UNQ0 whole entry): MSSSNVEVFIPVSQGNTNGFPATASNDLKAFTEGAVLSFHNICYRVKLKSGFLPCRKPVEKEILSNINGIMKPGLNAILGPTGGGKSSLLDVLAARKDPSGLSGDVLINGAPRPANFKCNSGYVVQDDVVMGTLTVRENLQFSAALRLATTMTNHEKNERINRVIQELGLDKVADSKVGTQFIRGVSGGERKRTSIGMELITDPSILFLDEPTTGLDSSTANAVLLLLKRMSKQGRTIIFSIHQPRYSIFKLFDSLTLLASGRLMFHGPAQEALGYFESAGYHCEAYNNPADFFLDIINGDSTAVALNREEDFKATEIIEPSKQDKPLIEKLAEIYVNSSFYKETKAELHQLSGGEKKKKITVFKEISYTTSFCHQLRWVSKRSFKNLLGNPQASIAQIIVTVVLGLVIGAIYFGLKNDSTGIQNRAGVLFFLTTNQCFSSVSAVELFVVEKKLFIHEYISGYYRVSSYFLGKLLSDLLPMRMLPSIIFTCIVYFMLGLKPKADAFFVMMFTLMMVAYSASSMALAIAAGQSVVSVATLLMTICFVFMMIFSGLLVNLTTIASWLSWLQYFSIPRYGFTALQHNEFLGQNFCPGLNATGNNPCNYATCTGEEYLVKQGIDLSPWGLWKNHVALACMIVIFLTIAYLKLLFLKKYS
# Assay: Inhibition of human ABCG2 in human MCF7/Topo cells assessed as accumulation of substrate Hoechst […] stain at 10 uM measured after 2 hrs by fluorometric microplate reader assay relative to FTC
# Format: cell-based
# Conditions: read-out: Imax
row,Structure (SMILES),"Emax at 2 h, 10 µM [%]"
1,CCC(=O)c1ccc(-c2cn(-c3ccc(CCN4CCc5cc(OC)c(OC)cc5C4)cc3)nn2)cc1NC(=O)c1cccc([N+](=O)[O-])n1,91
2,COc1cc2c(cc1OC)CN(CCc1ccc(-n3cc(-c4ccccc4)nn3)cc1)CC2,41
3,CCC(=O)c1ccc(-c2cn(-c3ccc(CCN4CCc5cc(OC)c(OC)cc5C4)cc3)nn2)cc1NC(=O)c1cccc(C)n1,81
4,CCC(=O)c1ccc(-c2cn(-c3ccc(CCN4CCc5cc(OC)c(OC)cc5C4)cc3)nn2)cc1NC(=O)c1cccc(O)n1,75
5,Cc1ccc(-c2cn(CCN3CCCC3)nn2)c(NC(=O)c2cc(=O)c3ccccc3o2)c1,103

# Test system: not listed separately
# Assay: Kinetic solubility of compound in PBS at pH 7.4 measured after 2 hrs by turbidimetric measurement
# Conditions: read-out: Kinetic_solubility
row,Structure (SMILES),solubility kinetic at 2 h [µM]
1,CCC(=O)c1ccc(-c2cn(-c3ccc(CCN4CCc5cc(OC)c(OC)cc5C4)cc3)nn2)cc1NC(=O)c1cccc([N+](=O)[O-])n1,10
2,CCC(=O)c1ccc(-c2cn(-c3ccc(CCN4CCc5cc(OC)c(OC)cc5C4)cc3)nn2)cc1NC(=O)c1cccc(C)n1,3
3,CCC(=O)c1ccc(-c2cn(-c3ccc(CCN4CCc5cc(OC)c(OC)cc5C4)cc3)nn2)cc1NC(=O)c1cccc(O)n1,7
4,Cc1ccc(-c2cn(CCN3CCCC3)nn2)c(NC(=O)c2cc(=O)c3ccccc3o2)c1,7

# Biological target: ATP-dependent translocase ABCB1 (Homo sapiens, UniProt P08183)
# Sequence (P08183 whole entry): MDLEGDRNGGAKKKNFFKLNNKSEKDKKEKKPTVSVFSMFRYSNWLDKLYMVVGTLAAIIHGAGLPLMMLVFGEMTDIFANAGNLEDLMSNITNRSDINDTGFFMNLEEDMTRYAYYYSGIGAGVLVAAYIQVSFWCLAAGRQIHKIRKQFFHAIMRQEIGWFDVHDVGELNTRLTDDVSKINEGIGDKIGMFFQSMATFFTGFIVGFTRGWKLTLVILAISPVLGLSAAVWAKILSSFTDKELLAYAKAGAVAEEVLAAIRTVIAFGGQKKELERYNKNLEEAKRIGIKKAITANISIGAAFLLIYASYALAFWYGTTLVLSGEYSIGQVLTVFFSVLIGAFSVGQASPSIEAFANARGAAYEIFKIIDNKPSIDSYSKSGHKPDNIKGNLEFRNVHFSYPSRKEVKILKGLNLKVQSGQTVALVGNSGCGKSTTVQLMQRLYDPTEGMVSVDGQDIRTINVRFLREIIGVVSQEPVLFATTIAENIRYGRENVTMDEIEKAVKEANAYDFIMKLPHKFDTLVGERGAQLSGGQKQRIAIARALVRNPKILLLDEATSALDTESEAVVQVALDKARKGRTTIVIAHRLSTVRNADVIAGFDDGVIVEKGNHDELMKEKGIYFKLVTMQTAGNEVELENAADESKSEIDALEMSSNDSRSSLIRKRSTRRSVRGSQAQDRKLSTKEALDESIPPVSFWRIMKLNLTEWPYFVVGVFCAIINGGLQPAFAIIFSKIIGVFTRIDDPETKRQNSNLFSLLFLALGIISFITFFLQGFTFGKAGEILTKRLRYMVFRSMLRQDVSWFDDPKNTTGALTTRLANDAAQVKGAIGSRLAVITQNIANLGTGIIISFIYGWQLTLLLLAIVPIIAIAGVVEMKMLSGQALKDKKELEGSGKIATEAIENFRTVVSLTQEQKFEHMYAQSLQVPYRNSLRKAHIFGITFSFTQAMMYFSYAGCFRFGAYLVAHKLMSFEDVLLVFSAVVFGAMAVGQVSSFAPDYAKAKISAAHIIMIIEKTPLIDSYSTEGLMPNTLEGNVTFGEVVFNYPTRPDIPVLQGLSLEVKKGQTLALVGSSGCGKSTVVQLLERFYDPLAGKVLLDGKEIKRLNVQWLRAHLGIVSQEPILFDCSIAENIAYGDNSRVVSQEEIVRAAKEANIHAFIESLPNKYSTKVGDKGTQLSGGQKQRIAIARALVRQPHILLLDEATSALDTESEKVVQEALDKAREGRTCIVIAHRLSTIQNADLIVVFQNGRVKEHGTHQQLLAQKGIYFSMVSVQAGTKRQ
# Assay: Inhibition of ABCB1 in human KB-V1 cells assessed as accumulation of substrate calcein-AM stain measured after 10 mins by fluorometric microplate reader assay
# Format: cell-based
# Conditions: kb-v1
# Summary of the method: (§1)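 KB-V1 cells (ABCB1-overexpressing KB variant) kept under 330 nM vinblastine. Calcein-AM accumulation read by fluorescence after intracellular cleavage to calcein. Compounds tested up to 100 µM. Inhibition is normalized to 10 µM tariquidar set to 100% (Imax). Mean ± SEM from ≥3 experiments in triplicate.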
row,Structure (SMILES),IC50
1,CCC(=O)c1ccc(-c2cn(-c3ccc(CCN4CCc5cc(OC)c(OC)cc5C4)cc3)nn2)cc1NC(=O)c1cccc([N+](=O)[O-])n1,Not Active
2,COc1cc2c(cc1OC)CN(CCc1ccc(-n3cc(-c4ccccc4)nn3)cc1)CC2,Not Active
3,Cc1ccc(-c2cn(CCN3CCCC3)nn2)c(NC(=O)c2cc(=O)c3ccccc3o2)c1,Not Active

# Same assay, conditions: read-out: IC50
row,Structure (SMILES),IC50 [nM]
1,CCC(=O)c1ccc(-c2cn(-c3ccc(CCN4CCc5cc(OC)c(OC)cc5C4)cc3)nn2)cc1NC(=O)c1cccc(C)n1,> 9970
2,CCC(=O)c1ccc(-c2cn(-c3ccc(CCN4CCc5cc(OC)c(OC)cc5C4)cc3)nn2)cc1NC(=O)c1cccc(O)n1,> 18500

# Biological target: T1, ABCG2
# Assay: Substrate activity at ABCG2 in human MCF7/Topo cells assessed as increase in ATPase activity measured after 1 hr by colorimetric assay relative to sulfasalazine
# Format: cell-based
# Conditions: read-out: Imax
# Summary of the method: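 Membranes prepared from MCF-7/Topo cells: homogenized in TMEP buffer pH 7 with protease inhibitors, 500 g spin, then 100,000 g for 1 h. Released inorganic phosphate read by molybdenum blue reaction. Basal activity set to 0% and 30 µM sulfasalazine to 100%. Concentration-response data; mean ± SEM of ≥3 experiments in triplicate.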
row,Structure (SMILES),Emax at 1 h [%]
1,Cc1ccc(-c2cn(CCN3CCCC3)nn2)c(NC(=O)c2cc(=O)c3ccccc3o2)c1,29

# Biological target: T2, Broad substrate specificity ATP-binding cassette transporter ABCG2 (Homo sapiens, UniProt Q9UNQ0)
# T2 sequence (Q9UNQ0 whole entry): T1 sequence (Q9UNQ0 whole entry)
# Assay: Inhibition of human ABCG2 in human MCF7/Topo cells assessed as accumulation of substrate Hoechst […] stain measured after 2 hrs by fluorometric microplate reader assay
# Format: cell-based
# Conditions: read-out: IC50
row,Structure (SMILES),IC50 [nM]
1,CCC(=O)c1ccc(-c2cn(-c3ccc(CCN4CCc5cc(OC)c(OC)cc5C4)cc3)nn2)cc1NC(=O)c1cccc([N+](=O)[O-])n1,70
2,COc1cc2c(cc1OC)CN(CCc1ccc(-n3cc(-c4ccccc4)nn3)cc1)CC2,3610
3,CCC(=O)c1ccc(-c2cn(-c3ccc(CCN4CCc5cc(OC)c(OC)cc5C4)cc3)nn2)cc1NC(=O)c1cccc(C)n1,166
4,CCC(=O)c1ccc(-c2cn(-c3ccc(CCN4CCc5cc(OC)c(OC)cc5C4)cc3)nn2)cc1NC(=O)c1cccc(O)n1,328
5,Cc1ccc(-c2cn(CCN3CCCC3)nn2)c(NC(=O)c2cc(=O)c3ccccc3o2)c1,109

# Biological target: ABCB1 (Homo sapiens, UniProt P08183)
# Sequence (P08183 whole entry): as above
# Assay: Inhibition of ABCB1 in human KB-V1 cells assessed as accumulation of substrate calcein-AM stain at 10 uM measured after 10 mins by fluorometric microplate reader assay relative to Tariquidar
# Format: cell-based
# Conditions: probe calcein-AM, read-out: Imax
# Summary of the method: as §1
row,Structure (SMILES),"Emax at 10 min, 10 µM [%]"
1,CCC(=O)c1ccc(-c2cn(-c3ccc(CCN4CCc5cc(OC)c(OC)cc5C4)cc3)nn2)cc1NC(=O)c1cccc(C)n1,> 19
2,CCC(=O)c1ccc(-c2cn(-c3ccc(CCN4CCc5cc(OC)c(OC)cc5C4)cc3)nn2)cc1NC(=O)c1cccc(O)n1,> 14

# Test system: not listed separately
# Assay: Thermodynamic solubility of compound in PBS at pH 7.4 […] by shake-flask method
# Format: physicochemical
# Conditions: buffer
row,Structure (SMILES),Therm_solubility [µM]
1,CCC(=O)c1ccc(-c2cn(-c3ccc(CCN4CCc5cc(OC)c(OC)cc5C4)cc3)nn2)cc1NC(=O)c1cccc([N+](=O)[O-])n1,< 0.1
2,CCC(=O)c1ccc(-c2cn(-c3ccc(CCN4CCc5cc(OC)c(OC)cc5C4)cc3)nn2)cc1NC(=O)c1cccc(C)n1,0.445
3,CCC(=O)c1ccc(-c2cn(-c3ccc(CCN4CCc5cc(OC)c(OC)cc5C4)cc3)nn2)cc1NC(=O)c1cccc(O)n1,0.855
4,Cc1ccc(-c2cn(CCN3CCCC3)nn2)c(NC(=O)c2cc(=O)c3ccccc3o2)c1,1.228

# Test system: not listed separately
# Assay: Inhibition of human ABCC1 expressed in MDCK-MRP1 cells assessed as accumulation of substrate calcein-AM stain measured after 1 hr by fluorometric microplate reader assay
# Format: cell-based, Canis lupus familiaris
# Conditions: not given
# Summary of the method: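 MDCK.2 cells transfected with human ABCC1 (MDCK.2-MRP1), trypsinized with 2X trypsin/EDTA for 30 min. Calcein-AM accumulation measured fluorometrically. Compounds tested up to 100 µM. Inhibition is normalized to 30 µM reversan set to 100% (Imax). Mean ± SEM from ≥3 experiments in triplicate.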
row,Structure (SMILES),IC50
1,CCC(=O)c1ccc(-c2cn(-c3ccc(CCN4CCc5cc(OC)c(OC)cc5C4)cc3)nn2)cc1NC(=O)c1cccc([N+](=O)[O-])n1,Not Active
2,COc1cc2c(cc1OC)CN(CCc1ccc(-n3cc(-c4ccccc4)nn3)cc1)CC2,Not Active
3,CCC(=O)c1ccc(-c2cn(-c3ccc(CCN4CCc5cc(OC)c(OC)cc5C4)cc3)nn2)cc1NC(=O)c1cccc(C)n1,Not Active
4,CCC(=O)c1ccc(-c2cn(-c3ccc(CCN4CCc5cc(OC)c(OC)cc5C4)cc3)nn2)cc1NC(=O)c1cccc(O)n1,Not Active
5,Cc1ccc(-c2cn(CCN3CCCC3)nn2)c(NC(=O)c2cc(=O)c3ccccc3o2)c1,Not Active
